# OX1R antag-1 = antagonists of human orexin 1 receptor; O43613; CHO/OX1R cells, Fluo-8 calcium fluorescence, orexin A; inhibition, % at 5 µM; 330,000 compounds, 0.43% hits;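 active means inhibition above its plate's threshold, mean inhibition of all tested compounds on the plate plus 3 SD, cut at about 37% in these data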;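 further: 0% = orexin A challenge wells and 100% = SB-334867-A antagonist wells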
# CHO parental Ca = counter-screen: ATP calcium response change in parental CHO cells | parental CHO-K1, ATP-induced calcium, Fluo-8 fluorescence | 330,000 compounds, 0.63% hits | inhibition, % at 5.6 µM;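 active means inhibition above that plate's mean sample inhibition plus 3 SD, cut at about 26% in these data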;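 further: 0% = ATP-challenged DMSO wells and 100% = DMSO wells without ATP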
#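 Assay system: parental CHO cells; Read-out basis: percent inhibition of ATP-evoked calcium rise, normalized to controls; Benchmarks: ATP and no-ATP DMSO wells; Compound dosing: single nominal dose of 5.6 µM per compound; Signal: Fluo-8 calcium dye fluorescence; Also added: ATP as calcium-mobilizing challenge; Repeats: singlicate.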
# GPR7 antag = human neuropeptides B/W receptor 1 antagonism; 290,000 compounds, 1.1% hits; AID 1861; inhibition, % at 4.4 µM; GPR7-expressing cells, fluorescence antagonist assay; P48145; in the data active means inhibition above about 16%, passing the limit was not always enough;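 further: cells stimulated with the agonist NPW; 0% = agonist with vehicle and 100% = vehicle without agonist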
# Target sequence (P48145 whole entry, looked up): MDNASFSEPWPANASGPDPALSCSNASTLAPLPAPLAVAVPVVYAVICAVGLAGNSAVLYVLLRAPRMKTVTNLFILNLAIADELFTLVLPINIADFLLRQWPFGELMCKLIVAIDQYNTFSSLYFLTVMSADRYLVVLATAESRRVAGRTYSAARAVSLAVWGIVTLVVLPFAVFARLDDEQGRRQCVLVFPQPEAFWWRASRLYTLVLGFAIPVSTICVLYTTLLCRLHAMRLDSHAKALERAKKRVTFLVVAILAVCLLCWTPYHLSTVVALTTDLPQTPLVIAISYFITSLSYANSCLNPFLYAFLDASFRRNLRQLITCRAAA
# GalR3 antagonist = blocks the human galanin receptor 3 | O60755 | HEK293 GalR3-CNG cAMP membrane potential fluorescence; galR3 body fused to GalR1 C-terminus | inhibition, % at 3 µM | 360,000 compounds, 0.44% hits | AID 651719;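 active means inhibition above the screen-wide average plus 3 SD, cut at about 13% in these data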;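 further: forskolin and galanin both at EC90 stimulate the cells; cAMP rise reported by CNG channel membrane potential dye signal; 0% = forskolin plus galanin with DMSO and 100% = forskolin alone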
# Target sequence (O60755 1-299 limits assumed): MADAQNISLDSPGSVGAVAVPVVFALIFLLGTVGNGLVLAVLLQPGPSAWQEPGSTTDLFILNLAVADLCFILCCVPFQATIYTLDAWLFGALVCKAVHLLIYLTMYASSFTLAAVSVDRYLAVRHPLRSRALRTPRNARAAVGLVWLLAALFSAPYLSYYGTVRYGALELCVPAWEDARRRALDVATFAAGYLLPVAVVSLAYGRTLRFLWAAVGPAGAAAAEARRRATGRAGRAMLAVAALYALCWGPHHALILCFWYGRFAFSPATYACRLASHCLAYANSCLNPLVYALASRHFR
# OX1R antag-2 = antagonists of human orexin 1 receptor (OX1R). AID 485270. 330,000 compounds, 1.8% hits. inhibition, % at 6.6 µM. OX1R-expressing cells, FRET antagonist read-out; in the data active means inhibition mostly above about 38%, no sharp cut-off; inactive means mostly below about 40%;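 further: 0% = agonist challenge alone and 100% = reference antagonist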
# GalR3 antag conf = confirmation of human galanin receptor 3 antagonists. shares compounds with GalR3 antagonist. HEK293 GalR3 CNG cAMP biosensor, membrane potential fluorescence; galR3 fused to GalR1 carboxy tail; challenged with forskolin and galanin at EC90. 1,600 compounds, 59% hits. inhibition, % at 3 µM;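 active means inhibition above the primary screen's cutoff, the mean inhibition of all screened compounds plus 3 SD, cut at about 13% in these data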;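 further: 0% = forskolin plus galanin and 100% = forskolin alone with DMSO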
# HEK-CNG parental = acts as nonspecific agonist in parental HEK-CNG cells; shares compounds with GalR3 antagonist; HEK293-CNG parental cells, cAMP membrane potential fluorescence; normalised: DMSO wells 0%, forskolin wells 100%; activation, % at 3 µM; 1,600 compounds, 10% hits; AID 652268; in the data active means activation above about 1.3%
# The depositor's hits bear a star; / = no result given. This is a sample that favours compounds with a hit; in the whole collection about 3.1% have one here.
SMILES,OX1R antag-1,CHO parental Ca,GPR7 antag,GalR3 antagonist,OX1R antag-2,GalR3 antag conf,HEK-CNG parental
Nc1nnc(CCS(=O)(=O)c2ccc(Cl)cc2)s1,-5.9,4.8,-8.3,-5.6,6.8,/,/
Cc1ccc(NC(=O)CNc2ccc(Cl)c(Cl)c2)cc1S(=O)(=O)N(C)C,-15.2,26.2,17.6,45.1*,25.7,89.7*,-1.3
CN(CC(=O)Nc1ccccc1C(F)(F)F)C(=O)CCc1nc2sc3c(c2c(=O)[nH]1)CCCC3,-18.8,-15.3,-16.3,0.9,16.4,/,/
CCOC(=O)[C@]12CCC=C1N(Cc1ccc3c(c1)OCO3)C(=O)[C@H](CC(=O)NCc1cccs1)C2,/,/,/,-4.7,/,/,/
O=C(COC(=O)c1ccc([N+](=O)[O-])s1)NC(c1ccccc1)c1ccccc1,-28.2,-20.4,-11.8,21.8*,48.7,-0.5,0.1
COc1ccc(/C=C2\SC(=N)N(c3ccc(F)cc3)C2=O)cc1OC,6.8,-11.7,15.3,18.5*,38.6,16.7*,0.9
O=C(Nc1cccc2c1CCCC2)c1cccc(F)c1,-21.9,-15.6,-20.3,-5.8,10.8,/,/
COc1cc(Cl)c(CN2CCC(CO)(CCOc3ccccc3)CC2)cc1OC,-31.7,-16.6,2.7,-7.0,4.5,/,/
CCOC(=O)/C(C#N)=C/c1cn(CCC(=O)O)nc1-c1ccccc1,-1.7,-12.9,-1.7,-4.3,24.1,/,/
O=C1c2ccccc2C(=O)N1CCC#Cc1ccc2cc(CCO)oc(=O)c2c1,11.5,1.4,/,13.2*,9.1,4.3,0.4
CCn1cc([N+](=O)[O-])c(C(=O)N2N=C(c3ccc(Cl)c(Cl)c3)CC2c2ccccc2O)n1 (stereo not drawn),73.5*,44.3*,-3.0,14.7*,17.7,19.6*,0.2
Cc1ccc(OCC(=O)OCC(=O)Nc2sccc2C(N)=O)cc1C,20.8,11.1,-4.6,27.4*,10.1,2.7,-0.2
CC(C)(C)NCC(O)Cn1cc(C=O)c2ccccc21 (stereo not drawn),-6.2,-6.1,0.9,14.2*,7.5,36.0*,0.3
CC(C)c1ccc(NC2CCCN(C(=O)c3n[nH]c4c3CCC4)C2)cc1 (stereo not drawn),-25.1,-17.3,12.0,30.6*,2.6,35.8*,0.0
C=CS(=O)(=O)N(Cc1ccccc1Br)[C@H](CO)Cc1ccccc1,/,/,/,-2.4,/,/,/
C/C(CCC(C)C)=N\Nc1ccc(S(N)(=O)=O)cc1[N+](=O)[O-],-16.5,-8.1,-13.5,-1.4,25.1,/,/
CCCc1[nH]nc2c1C(c1ccc(OC)c(CSC3=NCCS3)c1)C(C#N)=C(N)O2 (stereo not drawn),-32.8,-25.7,-4.6,20.1*,14.3,2.7,0.5
Cc1nc(SCc2nc3ccc(C(=O)c4ccccc4)cc3[nH]2)c2oc3ccccc3c2n1,26.8,-17.7,/,13.8*,31.1,21.9*,0.4
COc1ccc(C2=NN(c3nc(C(=O)O)cs3)C(O)(C(F)(F)F)C2)c(OC)c1 (stereo not drawn),-31.2,-8.9,-10.2,66.4*,31.3,74.0*,0.5
Cc1ccc(NC(=O)Cc2ccc(Cl)c(Cl)c2)cc1S(=O)(=O)N(C)C,5.3,12.4,-13.8,-5.5,26.7,/,/
CN1C=CC(=C[N+](=O)[O-])N(C)C1=O,/,/,/,3.6,/,/,/
O=C(NCCc1ccccc1)C1Cc2c(-c3ccc(Cl)cc3)ccnc2O1 (stereo not drawn),/,/,/,-3.0,/,/,/
CN(Cc1ccc2c(c1)CCCN2C)C(=O)[C@H]1O[C@@H](n2cnc3c(N)ncnc32)[C@H](O)[C@@H]1O,/,/,/,41.6*,/,85.3*,0.0
CN=C1SC(CC(=O)Nc2ccccc2F)C(=O)N1/N=C/c1ccc(O)c(OC)c1 (stereo not drawn),-5.2,3.3,-17.2,21.8*,9.5,14.7*,-0.1
COc1ccccc1-c1csc(C(O)c2ccccc2)n1 (stereo not drawn),/,/,/,-1.0,/,/,/
SMILES,OX1R antag-1,CHO parental Ca,GPR7 antag,GalR3 antagonist,OX1R antag-2,GalR3 antag conf,HEK-CNG parental
O=C(Nc1cccc(F)c1)C1CCCN(S(=O)(=O)c2ccc(-n3cnnn3)cc2)C1 (stereo not drawn),-23.7,-8.9,16.2,13.9*,13.3,0.0,-0.6
COc1ccc(NS(=O)(=O)c2ccc(N3CCOCC3)c(N)c2)cc1,42.7,27.5,/,83.9*,26.5,82.8*,-0.4
CCN(CC)S(=O)(=O)c1ccc(O)c(NC(=O)c2ccc(N3CCOCC3)c([N+](=O)[O-])c2)c1,-12.3,-5.6,-11.0,22.7*,5.4,11.2,0.4
Cc1cc(F)ccc1N1CCC(N2CCN(CCC(C)C)C(CCO)C2)CC1 (stereo not drawn),-30.2,-26.8,2.1,-3.3,18.1,/,/
Cc1ncoc1C(=O)NC1CCCc2c1cnn2-c1ccc(C(C)(C)C)cc1 (stereo not drawn),/,/,18.8,101.6*,/,110.8*,0.0
COc1cc2c(c(OC)c1OC)C1(CCCCC1)CC2NCC=C(C)C (stereo not drawn),/,/,/,-8.4,/,/,/
COC(C[C@H]1O[C@H]1[C@H](O)[C@H](C)OCc1ccccc1)OC,/,/,/,/,/,0.8,0.3
COc1ccc(-c2ccc3c(n2)CCCN3S(=O)(=O)c2ccc(C#N)cc2)cc1,/,/,/,-0.7,/,/,/
CCC(=O)N(C)/C=C1\Sc2ccccc2C1=O,-13.2,-5.4,15.7,2.1,-2.4,/,/
Cc1ccc(Cn2c(=N)c(C(=O)NCC3CCCO3)cc3c(=O)n4cccc(C)c4nc32)cc1 (stereo not drawn),-23.2,-12.9,0.4,0.5,32.2,/,/
Cc1ccc(S(=O)(=O)NCC2CCC(C(=O)NCCCOC(C)C)CC2)cc1 (stereo not drawn),-6.6,-12.7,9.2,/,7.9,/,/
COc1cc(-c2nc3cnccn3c2Nc2ccc(C)cc2)ccc1O,-13.4,-8.0,-0.4,-6.4,7.3,/,/
CCOC(=O)c1ccc(NC(=O)c2nc[nH]c2C(=O)NC2CCN(C(=O)OC(C)(C)C)CC2)cc1,-2.0,-9.1,/,16.6*,20.1,10.1,-0.1
CC(NC(=O)Nc1nnc(C(F)(F)F)s1)(C(F)(F)F)C(F)(F)F,50.7*,60.5*,11.3,80.9*,58.9*,88.0*,0.3
NS(=O)(=O)c1ccc(CNC(=O)c2csc3c2CCCC3)cc1,-26.2,-19.6,-3.9,27.1*,12.5,12.7*,0.1
O=C(Nc1ccc([N+](=O)[O-])cc1Cl)c1cccc([N+](=O)[O-])c1,/,/,/,-7.3,/,/,/
Cc1ccccc1NC(=O)Cn1nnc(C(=O)NCc2ccco2)c1N,4.8,0.9,7.8,-9.3,5.3,/,/
COC(=O)c1ccc(C2=NOC(C)(c3sc(-c4ccccc4)nc3C)C2)cc1 (stereo not drawn),-22.6,-25.5,/,/,18.0,31.7*,1.5*
O=C(Nc1ccc(F)cc1)c1ccc(CN2CCc3ccccc3C2)cc1,-21.1,-9.0,14.1,102.8*,16.2,104.2*,0.1
Cc1ccc(Nc2nc(N)nc(-c3oc4ccccc4c3C)n2)cc1,-21.7,-14.2,9.8,/,11.0,/,/
CCc1nc2ccc(C(=O)NCc3ccc4c(c3)OCO4)cn2c1N(C)Cc1cccs1,/,/,/,-4.5,/,/,/

# Screening data from PubChem BioAssay.
